Experimental data from PubChem BioAssay.
Results filed as inconclusive are left out.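 The calls were made as follows, unless noted: active = inhibition over a set limit, the all-compound mean plus 3 SD, in both replicate runs; inconclusive = over that limit in just one replicate run; inactive = at or under that limit in both runs.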

Tests used:
[1] = OD615 S. cerevisiae growth inhibition, permissive medium, pilot counter-assay, permissive growth control for S. cerevisiae lifespan shortening project (AID 705;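 active = growth inhibition above 25% in both replicates, a cutoff set 3 SD above the mean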); conditions: OD615, 24 h, at 10 µM, hits give high values
Summary of the method: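 System: engineered DeaD yeast; Medium: permissive raffinose/galactose medium; Compound dosing: 10 µM single dose, 0.25% DMSO; Incubation: 4 h cell pre-growth, 24 h exposure at 30 °C; Technique: OD at 615 nm; Evaluation: growth inhibition from lowered OD615 after 24 h.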

[2] = Restrictive medium S. cerevisiae growth inhibition, OD615, pilot screen of yeast lifespan reduction project, restrictive growth control (AID 706;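 active = growth inhibition above a set limit, 3 SD over mean compound inhibition, in both replicates, cut at about 43% in these data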;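 also: modified DeaD lifespan yeast strain shifted to restrictive glucose medium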); conditions: OD615, 48 h, at 10 µM, hits give high values
Summary of the method: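 Material: modified S. cerevisiae; buffer or medium: CSMM-D glucose medium; doses: one concentration, 10 µM final, 0.25% DMSO; incubation: 48 h compound exposure at 30 °C; detection: optical density at 615 nm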

[3] = viability gain of MRP-1-high H69AR cells under doxorubicin, pilot screen, MRP-1 activator project, CellTiter-Glo, duplicate (AID 807;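 active = viability increase at or above a cutoff of the median across tested compounds plus 3 SD, cut at about 8.5% in these data, passing the limit was not always enough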;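 also: compound pretreatment 18-22 h then 72 h combined with doxorubicin; 0% = doxorubicin alone and 100% = vehicle without doxorubicin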); conditions: H69AR viability with doxorubicin, CellTiter-Glo luminescence; at 10 µM; hits give high values
[4] = growth suppression of beta-catenin knockout HCT116, pilot screen, human colon tumor cells (AID 823;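 active = cell viability at or below a set limit in both duplicate runs, the limit being the all-compound median minus 4 SD, cut at about 23% in these data, passing the limit was not always enough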;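 also: 0% = wells killed by 20 µM Hyamine and 100% = untreated DMSO cell wells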); conditions: CellTiter-Glo, 60 h, at 10 µM, hits give low values
[5] = growth suppression of PTEN-deleted HCT116, pilot screen, cell-based, HCT116 clonal line, CellTiter-Glo (AID 824;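 active = viability at or below 27.92% in each of two runs, the all-compound median minus 4 SD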;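 also: 0% = 20 µM Hyamine control and 100% = vehicle cell control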); conditions: 60 h, at 10 µM, hits give low values
[6] = inhibitors of the yeast RAM network, pilot screen, dse1pr::URA3 reporter, 5-FOA selection (AID 869);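 also: 0% = DMSO wells with no growth and 100% = 10 µM 1-NA-PP1 with full growth; RAM network block rescues cells from 5-FOA so hits raise OD615 growth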; conditions: S. cerevisiae dse1pr::URA3 5-FOA growth, OD615, 2 d; at 10 µM; hits give high values; strain carries analog-sensitive mutant Cbk1 kinase
[7] = RAM signaling pathway blockade in yeast – S. cerevisiae, Pdr1DBD-CYC8 efflux-inhibited sensitized strain, primary screen (AID 1298;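 active = RAM network inhibition above 8.4% in each of two replicates, 3 SD over the compound average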;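 also: 0% = DMSO untreated cells without growth and 100% = 10 µM 1-NA-PP1 full growth; higher means more yeast growth rescued from 5-FOA killing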); conditions: S. cerevisiae cbk1-as DSE1-URA3 strain, 5-FOA growth OD615, 2 d; at 50 µM; hits give high values

CCc1c(C)sc(NC(=O)c2cc(C)no2)c1C#N
inactive: growth inhibition [1] 1.33% | growth inhibition [2] 8.59% | viability increase [3] -0.5% | viability [4] 99% | viability [5] 93.4% | inhibition [6] 1.31% | RAM network inhibition [7] 6.13%

CC1=NC2(CCCc3c2no[n+]3[O-])N(O)C1(C)C (centres undefined)
inactive: growth inhibition [1] 6.66% | growth inhibition [2] 3.75% | viability increase [3] -1.89% | viability [4] 101% | viability [5] 98.7% | inhibition [6] 1.36% | RAM network inhibition [7] 1.51%

CCOc1ccc(N2C(=O)CC(Sc3nc(C)cc(C)n3)C2=O)cc1 (centres undefined)
inactive: growth inhibition [1] -3.95% | growth inhibition [2] 1.55% | viability increase [3] -1.4% | viability [4] 108% | viability [5] 98.9% | inhibition [6] 0.24% | RAM network inhibition [7] 3.27%

Cc1ccccc1-c1nc(CS(=O)CC(=O)NCc2ccccc2)c(C)o1 (centres undefined)
inactive: growth inhibition [1] 0.295% | growth inhibition [2] 7.02% | viability increase [3] 1.37% | viability [4] 101% | viability [5] 101% | inhibition [6] 0.655% | RAM network inhibition [7] 4%

CCOC(=O)CCc1c(C)n(CC)c2ncnn2c1=O
inactive: growth inhibition [1] -3.41% | growth inhibition [2] -0.57% | viability increase [3] -0.77% | viability [4] 102% | viability [5] 101% | inhibition [6] 0.735% | RAM network inhibition [7] 0.04%

Cc1ccc(C2CC(c3ccc(Cl)cc3)n3nc(N)nc3N2)cc1 (centres undefined)
inactive: growth inhibition [1] 1.88% | growth inhibition [2] 7.93% | viability increase [3] -0.27% | viability [4] 93.9% | viability [5] 93.5% | inhibition [6] 1.9% | RAM network inhibition [7] 8.2%

CCOC(=O)c1c(N=CN(C)C)c(C#N)n2c1CCC2
inactive: growth inhibition [1] -15.1% | growth inhibition [2] -6.7% | viability increase [3] -1.41% | viability [4] 101% | viability [5] 93.2% | inhibition [6] 1.11% | RAM network inhibition [7] 5.49%

CCCNC(=O)CS(=O)Cc1nc(-c2ccccc2C)oc1C (centres undefined)
inactive: growth inhibition [1] -14.3% | growth inhibition [2] -5.72% | viability increase [3] 0.85% | viability [4] 94.2% | viability [5] 96.9% | inhibition [6] -0.325% | RAM network inhibition [7] 6.48%

CCOc1ccc(C(=O)Nc2c3c(nn2-c2cccc(C)c2C)CS(=O)C3)cc1 (centres undefined)
inactive: growth inhibition [1] -1.6% | growth inhibition [2] 3.53% | viability increase [3] -0.32% | viability [4] 98.4% | viability [5] 96.2% | inhibition [6] 1.62% | RAM network inhibition [7] 2.34%

CCOC(=O)N1CCC(NC(=O)c2ccc(NC(=O)C3CCCO3)cc2)CC1 (centres undefined)
inactive: growth inhibition [1] -10.8% | growth inhibition [2] -9.25% | viability increase [3] 0.49% | viability [4] 97.8% | viability [5] 105% | inhibition [6] 1.09% | RAM network inhibition [7] -0.36%

COc1ccc(N2CCN(C(=O)C(Cc3ccccc3)n3cccc3)CC2)cc1 (centres undefined)
inactive: growth inhibition [1] -14.4% | growth inhibition [2] -6.94% | viability increase [3] -2.94% | viability [4] 84.9% | viability [5] 82.6% | inhibition [6] 1.7% | RAM network inhibition [7] 6.88%

CCC(C)NC(=O)c1c(-c2cc(Cl)c(OC)c(Cl)c2)noc1C (centres undefined)
inactive: growth inhibition [1] -15% | growth inhibition [2] -11.9% | viability increase [3] 0.42% | viability [4] 96.7% | viability [5] 93% | inhibition [6] 0.895% | RAM network inhibition [7] 5.69%

CC1CCc2c(sc3nc(SCc4nc(-c5ccccc5)no4)n(C)c(=O)c23)C1 (centres undefined)
inactive: growth inhibition [1] -3.38% | growth inhibition [2] -5.98% | viability increase [3] 1.25% | viability [4] 94% | viability [5] 89% | inhibition [6] 2.21% | RAM network inhibition [7] 2.32%

CCCCOc1ccc(CN2CCC(O)CC2)cc1
inactive: growth inhibition [1] -18.6% | growth inhibition [2] -6.13% | viability increase [3] -0.47% | viability [4] 90.9% | viability [5] 100% | inhibition [6] 1.06% | RAM network inhibition [7] 2.2%

O=C(Cn1c(=O)oc2cc(S(=O)(=O)N3CCc4ccccc43)ccc21)NC1CCCC1
inactive: growth inhibition [1] -3.26% | growth inhibition [2] 2.94% | viability increase [3] -1.06% | viability [4] 78.8% | viability [5] 73.9% | inhibition [6] 2.91% | RAM network inhibition [7] 0.88%

O=C(NCc1ccco1)Nc1ccc(Br)cc1
inactive: growth inhibition [1] 3.96% | growth inhibition [2] 5.27% | viability increase [3] -2.7% | viability [4] 95.7% | viability [5] 97.7% | inhibition [6] 1.09% | RAM network inhibition [7] 5.07%

Brc1ccc(-c2nnc3sc(CNC4CCCC4)cn23)cc1
inactive: growth inhibition [1] 0.69% | growth inhibition [2] 24.3% | viability increase [3] 0.19% | viability [4] 106% | viability [5] 107% | inhibition [6] 1.58% | RAM network inhibition [7] 2.6%

Cc1ccc(S(=O)(=O)N2C(=S)SCC2(C)C)cc1
inactive: growth inhibition [1] -0.04% | growth inhibition [2] 14.3% | viability increase [3] -1.47% | viability [4] 91.9% | viability [5] 83.5% | inhibition [6] -1.13% | RAM network inhibition [7] 0.51%

O=C(NCc1cccnc1)C1CC(=O)N(c2ccc(F)cc2)C1 (centres undefined)
inactive: growth inhibition [1] -18% | growth inhibition [2] -11.7% | viability increase [3] 1.27% | viability [4] 93.8% | viability [5] 101% | inhibition [6] 0.485% | RAM network inhibition [7] 2.83%

COc1ccc(NC(=O)Nc2cccc(OC)c2)cc1
inactive: growth inhibition [1] -3.64% | growth inhibition [2] -19.4% | viability increase [3] -0.65% | viability [4] 95.3% | viability [5] 93.4% | inhibition [6] 1.02% | RAM network inhibition [7] 1.14%

CCC(=O)Nc1nnc(-c2ccc(OC)cc2)o1
inactive: growth inhibition [1] -8.21% | growth inhibition [2] -11.8% | viability increase [3] -1.1% | viability [4] 103% | viability [5] 98.4% | inhibition [6] 1.01% | RAM network inhibition [7] -0.04%

CNc1ccc(OC(F)F)cc1C(=O)c1ccccc1
inactive: growth inhibition [1] 12.9% | growth inhibition [2] -4.32% | viability increase [3] -2.34% | viability [4] 89.8% | viability [5] 92.9% | inhibition [6] 0.685% | RAM network inhibition [7] 2.22%

Cn1cc(CC(=O)NCCCN2CCCC2=O)c2ccccc21
inactive: growth inhibition [1] -3.36% | growth inhibition [2] -11.5% | viability increase [3] -1.83% | viability [4] 99.3% | viability [5] 87.3% | inhibition [6] 0.77% | RAM network inhibition [7] -0.89%

COc1ccc(S(=O)(=O)N2CCN(c3c(C)cccc3C)CC2)cc1OC
inactive: growth inhibition [1] -1.27% | growth inhibition [2] -7.95% | viability increase [3] -1% | viability [4] 78.2% | viability [5] 74.4% | inhibition [6] 0.435% | RAM network inhibition [7] 10.8%

O=S(=O)(NCCO)c1cccc2cccnc12
inactive: growth inhibition [1] -8.73% | growth inhibition [2] -10.2% | viability increase [3] -1.21% | viability [4] 94% | viability [5] 85.4% | inhibition [6] 1.24% | RAM network inhibition [7] -0.64%

CC(Oc1ccc(Cl)cc1Cl)C(=O)Nc1ccncc1 (centres undefined)
inactive: growth inhibition [1] -13.3% | growth inhibition [2] -9.66% | viability increase [3] -6.03% | viability [4] 54.9% | viability [5] 54.2% | inhibition [6] 1.19% | RAM network inhibition [7] 2.04%

Cc1onc(-c2c(F)cccc2Cl)c1C(=O)OCC(=O)Nc1c(C)n(C)n(-c2ccccc2)c1=O
inactive: growth inhibition [1] -3.96% | growth inhibition [2] -1.53% | viability increase [3] -0.55% | viability [4] 87.4% | viability [5] 90.3% | inhibition [6] 0.92% | RAM network inhibition [7] 1.78%

Nc1c(C(=O)CCC(=O)O)oc2ccc(Cl)cc12
inactive: growth inhibition [1] 5.78% | growth inhibition [2] -0.24% | viability increase [3] -2.01% | viability [4] 100% | viability [5] 99.4% | inhibition [6] 0.635% | RAM network inhibition [7] 5.46%

Cc1cc(C)c2c3c(c(-c4ccccc4)n2n1)c(=O)n(C)c(=O)n3C
inactive: growth inhibition [1] -9.68% | growth inhibition [2] -1.79% | viability increase [3] -1.8% | viability [4] 101% | viability [5] 94% | inhibition [6] 2.26% | RAM network inhibition [7] 5.77%

Cc1ccc(-c2nnc(SCC(=O)Nc3ccccc3F)o2)cc1
inactive: growth inhibition [1] -11.9% | growth inhibition [2] 2.46% | viability increase [3] -0.16% | viability [4] 41.8% | viability [5] 37.8% | inhibition [6] 4.38% | RAM network inhibition [7] 5.9%

C/C(=C1/SC(N2CCOCC2)=NC1=O)c1ccc(Br)cc1
inactive: growth inhibition [1] -1.67% | growth inhibition [2] 3.21% | viability increase [3] -1.99% | viability [4] 94.5% | viability [5] 101% | inhibition [6] 1.26% | RAM network inhibition [7] 0.72%

Cc1ccc(SCC(=O)NCC(C)C)cc1
inactive: growth inhibition [1] -0.86% | growth inhibition [2] 6.93% | viability increase [3] 0.66% | viability [4] 97.1% | viability [5] 102% | inhibition [6] 0.42% | RAM network inhibition [7] 0.68%

CCc1ccc(NC(=O)C2CC=CCC2C(=O)O)cc1 (centres undefined)
inactive: growth inhibition [1] 6.68% | growth inhibition [2] 5.45% | viability increase [3] 0.72% | viability [4] 98.1% | viability [5] 98.9% | inhibition [6] -0.5% | RAM network inhibition [7] 4.12%

Cc1nnc(NC(=O)CSC2CCCCC2)s1
inactive: growth inhibition [1] 3.88% | growth inhibition [2] 17.7% | viability increase [3] -0.77% | viability [4] 105% | viability [5] 97.9% | inhibition [6] 1.1% | RAM network inhibition [7] 2.15%

CCOc1ccc(NC(=O)N2CCC(n3c(=O)[nH]c4ccccc43)CC2)cc1
inactive: growth inhibition [1] -13.3% | growth inhibition [2] -22% | viability increase [3] 6.11% | viability [4] 83.2% | viability [5] 84.2% | inhibition [6] 1.9% | RAM network inhibition [7] 2.37%

CCOC(=O)CSc1nnc(CSc2nc3sc4c(c3c(=O)[nH]2)CCC4)n1C
inactive: growth inhibition [1] -5.48% | growth inhibition [2] 4.33% | viability increase [3] -2% | viability [4] 98.4% | viability [5] 107% | inhibition [6] 0.35% | RAM network inhibition [7] 6.56%

CCCCCn1c(CNC(=O)CCC)nc2ccccc21
inactive: growth inhibition [1] -7.29% | growth inhibition [2] -2.36% | viability increase [3] -2.97% | viability [4] 101% | viability [5] 96.4% | inhibition [6] 2.5% | RAM network inhibition [7] 0.64%
